Results on 10 compounds are retold here after ChEMBL document CHEMBL2086241, “Molecular modeling, synthesis and screening of some new 4-thiazolidinone derivatives with promising selective COX-2 inhibitory activity” (Eur J Med Chem, 2012).

Usually pIC50 stands for the IC50 on a negative log10 scale, so that one unit is a factor of ten.

For assay [1], the target named is T1, Prostaglandin G/H synthase 2 (Homo sapiens, UniProt P35354).
T1 sequence (P35354 whole entry): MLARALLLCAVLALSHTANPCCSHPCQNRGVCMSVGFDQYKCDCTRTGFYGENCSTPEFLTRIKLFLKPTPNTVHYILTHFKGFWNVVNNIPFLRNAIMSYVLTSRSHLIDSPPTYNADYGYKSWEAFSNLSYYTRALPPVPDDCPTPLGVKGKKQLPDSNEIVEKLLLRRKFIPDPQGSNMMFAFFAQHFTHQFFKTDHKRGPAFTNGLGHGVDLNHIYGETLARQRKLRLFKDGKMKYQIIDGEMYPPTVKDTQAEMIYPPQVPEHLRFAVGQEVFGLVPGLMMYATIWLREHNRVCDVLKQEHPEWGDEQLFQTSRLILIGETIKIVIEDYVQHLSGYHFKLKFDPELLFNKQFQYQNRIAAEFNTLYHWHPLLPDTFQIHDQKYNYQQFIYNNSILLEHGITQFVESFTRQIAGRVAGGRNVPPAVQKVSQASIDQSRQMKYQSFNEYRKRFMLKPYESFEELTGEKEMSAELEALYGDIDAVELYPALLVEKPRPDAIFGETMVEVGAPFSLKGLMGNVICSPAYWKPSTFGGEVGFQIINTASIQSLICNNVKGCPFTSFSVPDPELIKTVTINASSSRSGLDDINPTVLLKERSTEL
Put plainly: Inhibition of human recombinant COX2 assessed as inhibition of PGF2alpha production from PGH2 by enzyme immunoassay.

For assay [2], the target named is T2, Prostaglandin G/H synthase 1 (Ovis aries, UniProt P05979).
T2 sequence (P05979 whole entry): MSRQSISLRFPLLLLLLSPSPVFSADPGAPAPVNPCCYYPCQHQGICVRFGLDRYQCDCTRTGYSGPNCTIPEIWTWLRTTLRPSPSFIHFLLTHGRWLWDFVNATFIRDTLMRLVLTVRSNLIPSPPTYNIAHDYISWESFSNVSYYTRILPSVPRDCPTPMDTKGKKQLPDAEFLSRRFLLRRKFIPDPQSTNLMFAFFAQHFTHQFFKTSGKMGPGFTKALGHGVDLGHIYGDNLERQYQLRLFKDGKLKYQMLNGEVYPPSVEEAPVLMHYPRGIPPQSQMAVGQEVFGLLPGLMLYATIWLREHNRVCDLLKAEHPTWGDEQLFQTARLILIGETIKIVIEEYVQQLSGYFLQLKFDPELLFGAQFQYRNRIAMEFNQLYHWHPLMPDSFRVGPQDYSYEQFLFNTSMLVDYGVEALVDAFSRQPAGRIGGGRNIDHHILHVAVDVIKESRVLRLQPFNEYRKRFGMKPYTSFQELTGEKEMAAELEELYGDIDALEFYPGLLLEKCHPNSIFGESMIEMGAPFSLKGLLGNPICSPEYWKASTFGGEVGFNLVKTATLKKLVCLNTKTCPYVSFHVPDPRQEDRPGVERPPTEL
Put plainly: Inhibition of ovine COX1 assessed as inhibition of PGF2alpha production from PGH2 by enzyme immuno assay. The method in brief:
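Ovine COX-1 in Tris-HCl buffer, pH 8.0, with heme, preincubated 10 min at 37 °C. Arachidonic acid started the reaction, which was stopped after 2 min with 1 M HCl. PGH₂ was reduced to PGF2α with stannous chloride, and PGF2α was quantified by competitive EIA with an AChE tracer and Ellman's reagent. IC50 came from concentration–inhibition curves, duplicate determinations.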

Assay [3] is described as follows: Selectivity index, ratio of IC50 for ovine COX1 to IC50 for human recombinant COX2.

Structures are written as SMILES. pIC50: −log10 of the molar value.

With `CS(=O)(=O)c1ccc(NN2C(=O)CSC2c2ccc(C(F)(F)F)cc2)cc1` (stereo not given), the pIC50 in assay [1] is 4.42; in assay [2], 4.21. Moreover, in assay [3], the Ratio IC50 was determined as 1.61.
For `CS(=O)(=O)c1ccc(NN2C(=O)CSC2c2ccc(Cl)cc2)cc1` (stereo not given), in that order: 3.91, 4.08 and 0.68.
For `NS(=O)(=O)c1ccc(NN2C(=O)CSC2c2ccc(F)cc2)cc1` (stereo not given) the same measures were 4.20, 4.38 and 0.67.
For `CS(=O)(=O)c1ccc(NN2C(=O)CSC2c2ccc(F)cc2)cc1` (stereo not given), in that order: 4.34, 4.20 and 1.38.
Turning to `Cc1ccc(C2SCC(=O)N2Nc2ccc(S(N)(=O)=O)cc2)cc1` (stereo not given), the pIC50 was 4.61 in assay [1] and 4.07 in assay [2]. The Ratio IC50 in assay [3] worked out at 3.49.
In the case of `Cc1ccc(C2SCC(=O)N2Nc2ccc(S(C)(=O)=O)cc2)cc1` (stereo not given), the pIC50 is 4.84 in assay [1] and 3.98 in assay [2]. The Ratio IC50 in assay [3] was determined as 7.27.
For `NS(=O)(=O)c1ccc(NN2C(=O)CSC2c2ccc(Cl)cc2)cc1` (stereo not given) the same measures were 4.34, 4.41 and 0.85.
For `NS(=O)(=O)c1ccc(NN2C(=O)CSC2c2ccccc2)cc1` (stereo not given), in that order: 4.11, 4.02 and 1.23.
For `CS(=O)(=O)c1ccc(NN2C(=O)CSC2c2ccccc2)cc1` (stereo not given) the same measures were 4.70, 4.20 and 3.16.
Take `NS(=O)(=O)c1ccc(NN2C(=O)CSC2c2ccc(C(F)(F)F)cc2)cc1` (stereo not given): the pIC50 in assay [1] was 4.29; in assay [2], 4.26. Further, the Ratio IC50 in assay [3] amounted to 1.05.
